Data set [1] can be described thus: Apparent permeability across apical to basolateral side in MDCK cells at 10 uM by LC-MS/MS analysis. It is filed as ADME, cell-based, Canis lupus familiaris. As to conditions: dog. In short, it runs like this:
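Apparent permeability, Papp A-B, measured across MDCK cell monolayers. Mean of at least two runs.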

A short description of data set [2]: Tmax in NCR nude mouse at 5 mg/kg, po. It counts as ADME, organism-based. Details: dose 5 mg/kg, route oral. As to conditions: in vivo. In short, it runs like this:
(§1)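 Female NCR nude mice given a single 5 mg/kg IV or oral dose as a solution in 35:10:15:40 PEG400:EtOH:PG:H2O. Plasma concentration-time profiles were used to derive Cmax, Tmax, Vss, CL, half-life and bioavailability.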

Data set [3] in a line: Volume of distribution at steady state in NCR nude mouse at 5 mg/kg, iv. It counts as ADME, organism-based. On the set-up: dose 5 mg/kg, route intravenous. As to conditions: in vivo, read-out: Vdss. In short, it runs like this: as §1
Data set [4] is described as follows: Cmax in NCR nude mouse at 5 mg/kg, po. Details: dose 5 mg/kg, route oral. It counts as ADME, organism-based. As to conditions: in vivo. In short, it runs like this: as §1
A short description of data set [5]: Oral bioavailability in NCR nude mouse at 5 mg/kg. It is filed as ADME, organism-based. As to conditions: in vivo. In short, it runs like this: as §1

Usually Papp A→B stands for how fast a substance crosses the layer from the apical side. In general, Tmax refers to the time at which the peak concentration occurs. In general, Cmax refers to the highest concentration seen after dosing. Usually bioavailability stands for the share of a dose that reaches the circulation, judged against a reference dose that is usually intravenous. A high value points to much systemic uptake.

On to `CC(C)n1cc(S(=O)(=O)c2ccc(CNC(=O)N3Cc4ccncc4C3)cc2)cn1`, for which the Papp A→B at 10 µM in data set [1] is 4.1 ×10⁻⁶ cm/s. The same measure, in the same setting: to `Nc1ccc(S(=O)(=O)c2ccc(CNC(=O)N3Cc4ccncc4C3)cc2)cn1` belongs 0.5 ×10⁻⁶ cm/s; to `O=C(NCc1ccc(S(=O)(=O)C2CCN(C3COC3)CC2)cc1)N1Cc2ccncc2C1`, 0.1 ×10⁻⁶ cm/s.

Turning to `Cc1ccc(S(=O)(=O)c2ccc(CNC(=O)N3Cc4ccncc4C3)cc2)cn1`, the Tmax in data set [2] is 15 min. In data set [3], the Vd worked out at 2.04 L/kg. In data set [4], this molecule registered a Cmax of 330 nM. In data set [1], the Papp A→B at 10 µM is 2.5 ×10⁻⁶ cm/s. The bioavailability in data set [5] was 20.3%. For the molecule `O=C(NCc1ccc(S(=O)(=O)c2ccccc2)cc1)N1Cc2ccncc2C1`, the Papp A→B at 10 µM in data set [1] stood at 8.3 ×10⁻⁶ cm/s. The same measure, in the same setting: to `O=C(NCc1ccc(S(=O)(=O)C2CCN(C3CCOCC3)CC2)cc1)N1Cc2ccncc2C1` belongs 0.1 ×10⁻⁶ cm/s.

The values are drawn from ChEMBL document CHEMBL2417549, “Identification of 2,3-dihydro-1H-pyrrolo[3,4-c]pyridine-derived ureas as potent inhibitors of human nicotinamide phosphoribosyltransferase (NAMPT)” (Bioorg Med Chem Lett, 2013).
